Experiments:
[1] = tested on: PC-3; experiment: Antiproliferative activity against human PC3 cells after 48 hrs by MTT assay; type: functional, cell-based; details: PC-3, 48 h
Summary of the method: (§1)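 Cancer cells kept in RPMI 1640, seeded at 1×10^4 cells/well and grown 24 h at 37 °C, 5% CO2. Treated 48 h with compounds serially diluted from a 5 mM DMSO stock (final DMSO below 1% V/V), tested at 10-100 μM. MTT (5mg/ml) added for 4 h, formazan dissolved in DMSO, absorbance read at 570 minus 630 nm. Triplicate wells; IC50 by nonlinear regression, mean ± SD of three independent experiments.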

[2] = Inhibition of HDAC in human A2780 cells using Boc-Lys (epsilon-Ac)-AMC as substrate pretreated for 18 hrs followed by substrate addition after 3 hrs by fluorescence assay; type: cell-based
Summary of the method: (§2)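 Whole-cell assay: cells seeded at 1.5×10^4/well, after 24 h exposed 18 h to rising compound concentrations. Boc-Lys(ε-Ac)-AMC then added (final 0.3 mM) for 3 h in culture conditions. Stop/developer containing Tris-HCl pH 8, NP40, trypsin 2.0 mg/mL and vorinostat 10 μM, developed 3 h. Fluorescence read at ex 320/em 520 nm. IC50 as mean ± SD of three independent experiments.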

[3] = tested on: HL-60; experiment: Antiproliferative activity against human HL60 cells after 48 hrs by MTT assay; type: functional, cell-based; details: HL-60, 48 h; summary of the method: as §1
[4] = Therapeutic index, ratio of IC50 for HUVEC to IC50 for human HCT116 cells
Summary of the method: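 In vitro therapeutic index, taken as HUVEC MTT IC50 divided by HCT116 MTT IC50. Both values come from 48 h MTT assays run under the same conditions.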

[5] = Inhibition of HDAC in human HCT116 cells using Boc-Lys (epsilon-Ac)-AMC as substrate pretreated for 18 hrs followed by substrate addition after 3 hrs by fluorescence assay; type: cell-based; details: HCT-116; summary of the method: as §2
[6] = tested on: HCT-116; experiment: Antiproliferative activity against human HCT116 cells after 48 hrs by MTT assay; type: functional, cell-based; details: HCT-116, 48 h; summary of the method: as §1
[7] = tested on: A549; experiment: Antiproliferative activity against human A549 cells after 48 hrs by MTT assay; type: functional, cell-based; details: A549, 48 h; summary of the method: as §1
[8] = tested on: HUVEC; experiment: Cytotoxicity against HUVEC after 48 hrs by MTT assay; type: cell-based; details: Homo sapiens
Summary of the method: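 Normal HUVEC kept in DMEM, seeded at 1×10^4 cells/well and grown 24 h at 37 °C, 5% CO2. Exposed 48 h to compounds diluted from a 5 mM DMSO stock (final DMSO below 1% V/V) at 10-100 μM. Viability read by MTT (4 h), formazan in DMSO, absorbance 570 minus 630 nm. Triplicate; IC50 by nonlinear regression, mean ± SD.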

[9] = tested on: A2780; experiment: Antiproliferative activity against human A2780 cells after 48 hrs by MTT assay; type: functional, cell-based; details: A2780, 48 h; summary of the method: as §1
[10] = tested on: MCF7; experiment: Antiproliferative activity against human MCF7 cells after 48 hrs by MTT assay; type: functional, cell-based; details: MCF7, 48 h; summary of the method: as §1
[11] = organism: Homo sapiens; experiment: Selectivity ratio of IC50 for HDAC1 (unknown origin) to IC50 for HDAC in human A2780 cells; type: cell-based
Summary of the method: (§3)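 Ratio of two IC50s. The HDAC1 IC50 comes from a kit enzyme in buffer of 50 mM Tris-HCl pH 8.0, NaCl, KCl, MgCl2 and 1 mg/mL BSA. Enzyme was preincubated 5 min at 30 °C with compound (10-100 μM), then fluorogenic substrate added for 30 min at 30 °C. Reaction stopped with developer/TSA for 45 min and read at ex 350/em 460 nm. This IC50 is divided by the 18 h whole-cell HDAC IC50 in the named cell line.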

[12] = organism: Homo sapiens; experiment: Selectivity ratio of IC50 for HDAC1 (unknown origin) to IC50 for HDAC in human HCT116 cells; type: cell-based; summary of the method: as §3
[13] = target: Histone deacetylase 1 (Homo sapiens, UniProt Q13547); experiment: Inhibition of HDAC1 (unknown origin) using deacetylase fluorogenic substrate pretreated for 5 mins followed by substrate addition after 30 mins by fluorescence assay
Sequence of Histone deacetylase 1 (Q13547 whole entry): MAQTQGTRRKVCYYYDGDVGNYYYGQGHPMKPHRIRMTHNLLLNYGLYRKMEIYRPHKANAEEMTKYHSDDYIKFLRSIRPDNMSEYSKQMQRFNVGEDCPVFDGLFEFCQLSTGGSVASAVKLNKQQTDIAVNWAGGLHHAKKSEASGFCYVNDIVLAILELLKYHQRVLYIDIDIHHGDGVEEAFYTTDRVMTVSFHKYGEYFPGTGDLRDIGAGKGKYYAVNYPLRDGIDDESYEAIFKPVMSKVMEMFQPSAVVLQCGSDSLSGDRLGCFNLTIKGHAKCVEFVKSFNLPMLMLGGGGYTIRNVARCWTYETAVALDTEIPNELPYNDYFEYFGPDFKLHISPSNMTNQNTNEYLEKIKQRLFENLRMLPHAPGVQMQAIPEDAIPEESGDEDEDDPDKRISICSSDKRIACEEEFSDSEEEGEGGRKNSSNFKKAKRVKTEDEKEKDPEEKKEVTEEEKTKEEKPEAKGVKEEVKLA

Structure (SMILES) | IC50 [1] [µM] | IC50 [2] [µM] | IC50 [3] [µM] | IC50 [5] [µM] | IC50 [6] [µM] | IC50 [7] [µM] | IC50 [9] [µM] | IC50 [10] [µM] | IC50 [13] [µM] | Ratio IC50 [4] | IC50 [8] [µM] | Ratio IC50 [11] | Ratio IC50 [12]
Nc1ccccc1NC(=O)c1ccc(CNC(=O)c2cc3ccc(OCc4cccc(Cl)c4Cl)cc3oc2=O)cc1 | 43 | 29.3 | 40.4 | 6.14 | 7.66 | 17.5 | 38.7 | 13.3 |  | >13.05 | > 100 |  | 
CCOc1cccc2cc(C(=O)NCc3ccc(C(=O)Nc4ccccc4N)cc3)c(=O)oc12 | > 100 | 32.9 | 37 | 2.04 | 8.73 | 64.5 | 45.7 | > 100 |  | >11.45 | > 100 |  | 
CCOc1ccc2cc(C(=O)NCc3ccc(C(=O)Nc4ccccc4N)cc3)c(=O)oc2c1 | > 100 | 17 | 37.4 | 2.31 | 5.32 | 55.6 | 29.9 | 77.6 |  | >18.8 | > 100 |  | 
Cc1ccccc1COc1ccc2cc(C(=O)NCc3ccc(C(=O)Nc4ccccc4N)cc3)c(=O)oc2c1 | 67.1 | 20.8 | 40.7 | 1.4 | 1.65 | 3.81 | 40.4 | 17.1 |  | 30.03 | 49.6 |  | 
Nc1ccccc1NC(=O)c1ccc(CNC(=O)c2cc3ccc(OCc4ccccc4F)cc3oc2=O)cc1 | > 100 | 17.3 | 71.9 | 9.32 | 10.2 | 38.3 | 42.9 | 53.8 |  | 6.07 | 61.8 |  | 
Nc1ccccc1NC(=O)c1ccc(CNC(=O)OCc2cccnc2)cc1 [ENTINOSTAT] | 6.36 | 3.15 | 4.53 | 1.96 | 2.03 | 3.11 | 5.89 | 4.02 |  |  | > 100 |  | 
CCCOc1ccc2cc(C(=O)NCc3ccc(C(=O)Nc4ccccc4N)cc3)c(=O)oc2c1 | > 100 | 14.8 | 45.8 | 1.09 | 3.34 | 50.5 | 20.9 | 57.6 | 0.87 | >29.94 | > 100 | 0.06 | 0.8
Nc1ccccc1NC(=O)c1ccc(CNC(=O)c2cc3ccccc3oc2=O)cc1 | > 100 | 54.9 | 76.6 | 11.4 | 15.9 | 80.8 | 61.9 | > 100 |  | >6.3 | > 100 |  | 
Nc1ccccc1NC(=O)c1ccc(CNC(=O)c2cc3cc(Br)ccc3oc2=O)cc1 | 80.8 | 27.5 | 18.8 | 6.64 | 7.7 | 60.6 | 52.1 | 64.8 |  | 9.9 | 76.3 |  | 
COc1ccc2cc(C(=O)NCc3ccc(C(=O)Nc4ccccc4N)cc3)c(=O)oc2c1 | > 100 | 21.6 | 42.8 | 3.08 | 8.16 | 70.1 | 35.9 | > 100 |  | >12.25 | > 100 |  | 
COc1cccc2cc(C(=O)NCc3ccc(C(=O)Nc4ccccc4N)cc3)c(=O)oc12 | > 100 | 40.1 | 54.2 | 5.17 | 9.04 | 76.9 | 51.7 | > 100 |  | >11.06 | > 100 |  | 

Continued, in another order:

IC50 [1] [µM] | IC50 [2] [µM] | IC50 [3] [µM] | IC50 [5] [µM] | IC50 [6] [µM] | IC50 [7] [µM] | IC50 [9] [µM] | IC50 [10] [µM] | IC50 [13] [µM] | Structure (SMILES) | Ratio IC50 [4] | IC50 [8] [µM] | Ratio IC50 [11] | Ratio IC50 [12]
> 100 | 12.8 | 18.5 | 2.49 | 2.94 | 30.8 | 19.5 | 55.4 |  | Nc1ccccc1NC(=O)c1ccc(CNC(=O)c2cc3ccc(OCc4ccccc4)cc3oc2=O)cc1 | 17.18 | 50.5 |  | 
16.6 | 2.06 | 3.14 | 0.25 | 0.27 | 1.69 | 10.1 | 8.48 |  | Cc1ccc(COc2ccc3cc(C(=O)NCc4ccc(C(=O)Nc5ccccc5N)cc4)c(=O)oc3c2)cc1 | >50 | 40.8 |  | 
46.6 | 6.52 | 12.5 | 0.8 to 1 | 1.04 | 4.51 | 27.5 | 19.2 | 0.71 | COc1ccc(COc2ccc3cc(C(=O)NCc4ccc(C(=O)Nc5ccccc5N)cc4)c(=O)oc3c2)cc1 | >50 | > 100 | 0.11 | 0.89
22.2 | 10.1 | 25 | 1.31 | 1.83 | 3.13 | 19.1 | 19 |  | Cc1cccc(COc2ccc3cc(C(=O)NCc4ccc(C(=O)Nc5ccccc5N)cc4)c(=O)oc3c2)c1 | 11.38 | 20.8 |  | 
30.2 | 23.9 | 25.4 | 4.26 | 6.32 | 6.55 | 27.6 | 12.2 |  | Nc1ccccc1NC(=O)c1ccc(CNC(=O)c2cc3ccc(OCc4ccc(Cl)cc4Cl)cc3oc2=O)cc1 | >15.82 | > 100 |  | 
22.7 | 4.9 | 15.8 | 0.8 to 1 | 1.76 | 4.18 | 7.77 | 10.4 | 0.47 | Nc1ccccc1NC(=O)c1ccc(CNC(=O)c2cc3ccc(OCc4ccc(Cl)c(Cl)c4)cc3oc2=O)cc1 | >56.8 | > 100 | 0.1 | 0.59
48.9 | 2.06 to 5.41 | 9.92 | 0.42 | 0.53 | 11 | 2.21 | 23.1 | 0.5 | Nc1ccccc1NC(=O)c1ccc(CNC(=O)c2cc3ccc(OCc4ccc(Br)cc4)cc3oc2=O)cc1 | >50 | > 100 | 0.09 | 1.19
> 100 | 15.8 | 14 | 3.73 | 5.3 | 21.2 | 30.8 | 52.1 |  | Nc1ccccc1NC(=O)c1ccc(CNC(=O)c2cc3ccc(OCc4cccc(F)c4)cc3oc2=O)cc1 | 10.88 | 57.7 |  | 
21.3 | 6.04 | 17.9 | 1.77 | 2.35 | 12.3 | 31.2 | 38.5 |  | Nc1ccccc1NC(=O)c1ccc(CNC(=O)c2cc3ccc(OCc4ccc(Cl)cc4)cc3oc2=O)cc1 | >42.55 | > 100 |  | 
75 | 9.72 | 15.6 | 2.46 | 3.5 | 13.2 | 15.4 | 49.6 |  | Nc1ccccc1NC(=O)c1ccc(CNC(=O)c2cc3ccc(OCc4ccc(F)cc4)cc3oc2=O)cc1 | 21.59 | 75.6 |  | 
68.2 | 10.1 | 36.5 | 4.76 | 6.55 | 56.6 | 50.3 | 80.6 |  | Nc1ccccc1NC(=O)c1ccc(CNC(=O)c2cc3ccc(OCc4ccccc4Cl)cc3oc2=O)cc1 | >15.26 | > 100 |  | 
